Compounds with a hit are over-represented: about 2.9% of the library has one in this group of screens.
Beta2AR agonist = agonists of human beta-2 adrenergic receptor inducing internalization; P07550; Am2.2-beta2AR cells, FAP receptor internalization, flow cytometry; response, % (no concentration beside the values); 0.43% of 340,000 active; AID 504454;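 active = response above a set limit, near 3 SD of response in nonfluorescent compounds, cut at about 42% in these data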
Target sequence (P07550 whole entry, looked up): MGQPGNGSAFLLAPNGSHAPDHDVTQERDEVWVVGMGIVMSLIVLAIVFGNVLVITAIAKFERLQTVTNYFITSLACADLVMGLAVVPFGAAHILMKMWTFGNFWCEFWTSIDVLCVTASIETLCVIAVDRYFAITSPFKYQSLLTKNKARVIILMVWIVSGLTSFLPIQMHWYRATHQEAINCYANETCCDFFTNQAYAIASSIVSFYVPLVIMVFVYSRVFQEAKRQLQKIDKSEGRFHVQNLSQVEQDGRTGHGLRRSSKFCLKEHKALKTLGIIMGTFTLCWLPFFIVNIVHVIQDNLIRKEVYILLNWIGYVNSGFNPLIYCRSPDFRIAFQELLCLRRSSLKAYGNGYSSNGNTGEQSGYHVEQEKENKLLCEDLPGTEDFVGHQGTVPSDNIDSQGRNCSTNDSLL
Dynein transport = dynein cargo transport inhibition; 0.47% of 220,000 active; AID 1381; z-score, hits read low; 3617.4 mouse cells, GR-EGFP nuclear translocation imaging; test concentration mostly 20 µM; stimulated with dexamethasone, 1 µM; active compounds read low;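 active = plate z-score of nuclear minus cytoplasmic receptor signal below a set negative limit, without overly bright fluorescence or cell loss, cut at about -3.5 in these data, passing the limit was not always enough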;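 note: z-score of nuclear minus cytoplasmic ring GR-EGFP intensity difference per well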
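medium = tetracycline-free induction medium containing charcoal-stripped FBS | probe or stimulus = dexamethasone, 1.0 µM final | timing = 48 h induction, then 1 h compound, then 30 min agonist, 37 °C | detection = automated 10x imaging of fixed Hoechst-stained cells | read-out basis = nuclear versus cytoplasmic GR-EGFP signal, averaged per well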
ATG4B inhibitor = blocks human ATG4B protease cleavage of LC3 substrate; Q9Y4P1; AID 504462; ATG4B cleavage of LC3-PLA2, NBD-HPC fluorescence, 1 h; inhibition, % at 8.33 µM; 0.51% of 340,000 active; in the data active = inhibition above about 40%
MEKK3 PB1 HTS = MEKK3-MEK5 PB1 interaction, increase or decrease. Q99759. bead-based flow cytometry, Alexa488-MEK5 binding to MEKK3; actives lie on both sides; 0 = blocked by unlabeled MEK5, 100 = vehicle. binding response (% of control), % at 10 µM. 1.4% of 290,000 active. AID 1529;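 active = binding response more than 3 SD above or below the average of its plate-row segment, actives on both sides; inconclusive = wells at one plate position flagged as instrument error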;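 note: Alexa488 bead fluorescence after subtracting the streptavidin-only scavenger bead signal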
MEKK2mut PB1 HTS = signal of MEK5 binding to mutant human MEKK2 PB1 domain; bead flow cytometry, Alexa488-MEK5 binding to MEKK2 mutant; percent response, % at 10 µM; 0.35% of 290,000 active; AID 1530; in the data active = percent response above about 24%, passing the limit was not always enough
MEKK2 WT-MEK5 = raises or lowers MEK5 binding to wildtype human MEKK2 PB1 domain. Q9Y2U5. bead flow cytometry, Alexa488-MEK5 binding to MEKK2 WT; actives lie on both sides. binding response (% of control), % at 10 µM. 1.1% of 290,000 active. AID 1531; in the data active = binding response below about 67% or above about 130%; inconclusive = no clear call, values can overlap the other calls; inactive = in between
Dynein confirm = dynein cargo transport inhibition, confirmation; 69% of 1,000 active; shares compounds with Dynein transport; calls only at 20 µM; 3617.4 GR-EGFP nuclear translocation imaging, dexamethasone-induced;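 active = inhibition of receptor movement into the nucleus at or above a set limit in both runs, with normal cell brightness and cell count; inconclusive = limit reached in only one run, brightness and count normal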;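 note: dexamethasone at 1 µM final in well for 30 min; nuclear minus cytoplasmic GR-EGFP mean intensity difference in channel 2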
MEKK2wt confirm = raises or lowers MEK5 binding to wildtype human MEKK2, retest; shares compounds with MEKK3 PB1 HTS; bead flow cytometry, Alexa488-MEK5 binding to MEKK2 WT; actives lie on both sides; binding response (% of control), % at 10 µM; 2.4% of 5,900 active; AID 1892; in the data active = binding response below about 16% or above about 210%; inactive = in between
MEKK2mut-MEK5 = signal of MEK5 binding to mutant human MEKK2, retest. shares compounds with MEKK3 PB1 HTS. 2% of 5,900 active. percent response, % at 10 µM. bead flow cytometry, Alexa488-MEK5 binding to MEKK2 mutant; in the data active = percent response mostly above about 71%, no sharp cut-off; inactive = mostly below about 38%;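 note: higher means compound restores mutant binding toward wildtype level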
MEKK3 confirm = MEKK3-MEK5 PB1 inhibition, single concentration confirmation | binding response (% of control), % at 10 µM | 1.8% of 5,900 active | bead flow cytometry, Alexa488-MEK5 binding to MEKK3; active compounds read low | AID 1894 | shares compounds with MEKK3 PB1 HTS;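 active = binding response below 72% of control, or above a set upper limit, though filed actives all read lower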;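 note: lower values mean stronger disruption of MEK5 binding to MEKK3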
A number is an active result; . = inactive; ? = inconclusive; / = not tested or not shown; + = active, no number; [ ] = another dose, or the depositor's remark.

SMILES	Beta2AR agonist	Dynein transport	ATG4B inhibitor	MEKK3 PB1 HTS	MEKK2mut PB1 HTS	MEKK2 WT-MEK5	Dynein confirm	others
CCOC(=O)c1c(-n2c(C)cc(/C=C3/C(=O)NC(=O)N(CC)C3=O)c2C)sc2c1CCCC2	.	.	.	.	.	.	/
COC(=O)C1=C(c2ccc(F)cc2OCc2ccccc2)C[C@@H]2CC[C@H]1N2C(=O)NCCOc1ccccc1Cl	.	/	.	/	/	/	/
O=C1NC(=O)C2(Cc3ccccc3N3CCCC32)C(=O)N1Cc1ccccc1 (stereo unspecified)	.	.	.	-2.0[inhibitor]	.	-30[inhibitor]	/	MEKK2wt confirm=.;MEKK2mut-MEK5=.;MEKK3 confirm=.
COC(=O)[C@@]1(C#N)[C@@H]2C=CC(C(C)=O)=CN2[C@@H](C(N)=O)[C@@H]1c1ccc(F)cc1	.	.	.	.	.	.	/
COc1cccc(N2C(=O)NC(=O)/C(=C/c3ccc4c(c3)Cc3ccccc3-4)C2=O)c1	.	.	.	.	.	.	/
COc1nc2ccccc2c(=O)n1-c1ccc(C)cc1	.	.	.	.	.	.	/
COC(=O)C1=C(c2cccc(C#N)c2)C[C@@H]2CC[C@H]1N2C(=O)NCCNC(C)=O	.	/	.	/	/	/	/
CC(=O)OC(C)(C)/C=C/C(=O)[C@](C)(O)[C@H]1[C@H](O)C[C@@]2(C)[C@@H]3CC=C4[C@H](C[C@H](O)C(=O)C4(C)C)[C@]3(C)C(=O)C[C@]12C	68	-3.7	.	.	.	.	?
COc1ccccc1N1C(=O)NC(=O)/C(=C/c2ccc([N+](=O)[O-])s2)C1=O	.	-5.8	.	.	.	.	+
Fc1ccc(CCNCc2cccc(Cl)c2)cc1	.	.	.	75[inhibitor]	.	.	/	MEKK2wt confirm=.;MEKK2mut-MEK5=.;MEKK3 confirm=.
COc1ccc(CNCCc2ccccc2F)c(OC)c1C	.	/	.	.	.	.	/
CC(Cc1ccccc1)N1C(=O)c2ccccc2C1=O (stereo unspecified)	.	/	.	.	.	.	/
CC(=O)C1CCC2C3CCC4CC(O)CCC4(C)C3C(=O)CC12C (stereo unspecified)	.	/	.	/	/	/	/
O=C1NC(=O)N(Cc2ccccc2)C(=O)/C1=C/C=C/c1ccco1	76	-6	.	.	.	.	+
CC1=CC2OC3CC4OC(=O)C=CC=CC(=O)OCCC(C)C(O)C(=O)OCC2(CC1O)C4(C)C31CO1 (stereo unspecified)	.	/	.	/	/	/	/
COc1ccccc1OP(=O)(Nc1cccnc1)Oc1ccccc1OC	.	.	.	.	.	.	/
COc1cc(/C=C/[N+](=O)[O-])ccc1O	.	-5.7	.	.	.	.	+
CCOC(=O)NC1CCc2cc(OC)c(OC)c(OC)c2-c2ccc(OC)c(=O)cc21 (stereo unspecified)	.	/	.	/	/	/	/
CCN(CC)c1ccc(/C=C/[N+](=O)[O-])cc1	63	-4.2	.	.	.	.	+
COc1ccc(N2C(=O)NC(=O)/C(=C\c3ccc([N+](=O)[O-])s3)C2=O)cc1	.	-7.1	.	.	.	.	+
CC(C)c1ccc(N2C(=O)NC(=O)/C(=C\C=C\c3ccco3)C2=O)cc1	/	-3.9	.	.	.	.	+
c1ccc([C@@H]2CO2)cc1	/	/	.	.	.	.	/
O=C(CCN1CC1)OCCOC(=O)CCN1CC1	55	/	.	/	/	/	/
COc1cc(OC)c([C@H]2C=C(C)[C@H]3C[C@@H]2C3(C)C)c(OC)c1	.	/	.	/	/	/	/
Nc1ccc2c(c1)Cc1ccccc1-2	.	.	.	133	.	.	/	MEKK2wt confirm=.;MEKK2mut-MEK5=.;MEKK3 confirm=.
SMILES	Beta2AR agonist	Dynein transport	ATG4B inhibitor	MEKK3 PB1 HTS	MEKK2mut PB1 HTS	MEKK2 WT-MEK5	Dynein confirm	others
CCOc1ccc(N2C(=O)NC(=O)/C(=C\c3cc(OC)c(OC)cc3[N+](=O)[O-])C2=O)cc1	.	.	.	.	.	.	/
CC(=O)OC(C)(C)/C=C/C(=O)C(C)(O)C1[C@H](O)C[C@@]2(C)C3CC=C4C(CC[C@@H](O)C4(C)C)[C@]3(CO)C(=O)C[C@]12C (stereo partly specified)	52	/	.	.	.	.	/
CCOP(=O)(OCC)C(c1ccccc1)N(C)C=O (stereo unspecified)	.	.	.	.	.	.	/
COc1ccc(CN2C(=O)NC(=O)/C(=C/c3ccc([N+](=O)[O-])s3)C2=O)cc1	.	-4.3	.	.	.	.	+
CCN1C(=O)C(=C/C=C/c2ccco2)C(=O)N(CC)C1=S	.	-4.5	.	.	.	59[inhibitor]	+	MEKK2wt confirm=.;MEKK2mut-MEK5=.;MEKK3 confirm=.
COc1cccc(N2C(=O)NC(=O)/C(=C/c3ccc([N+](=O)[O-])s3)C2=O)c1	.	-5.6	.	.	.	.	+
COc1cccc(CNCCc2ccc(F)cc2)c1	.	/	.	.	.	.	/
CC1C(=O)OC2CCN3CC4OC4(COC(=O)C(C)(O)C1(C)O)C23 (stereo unspecified)	.	/	.	/	/	/	/
CN1C2CCC1CC(OC(=O)CCN1CCCC1)C2 (stereo unspecified)	.	.	.	.	.	.	/
Cc1cc(OC(C)C(=O)NCC(O)c2ccccc2)c2c3c(c(=O)oc2c1)CCCC3 (stereo unspecified)	.	/	.	.	.	.	/
CC(=O)OC[C@]12CCC(C)=C[C@H]1O[C@@H]1[C@H](O)[C@@H](OC(C)=O)[C@@]2(C)[C@]12CO2	103	.	.	.	.	.	/
COc1ccc(N2C(=O)NC(=O)/C(=C/c3ccc([N+](=O)[O-])s3)C2=O)cc1	.	-5.3	.	.	.	.	+
CCOC(=O)c1c(-n2c(C)cc(C=C3C(=O)NC(=S)NC3=O)c2C)sc2c1CCCC2	.	-4.6	.	.	.	.	+
